The target in data set [1] is T1, LasR Y93F (Pseudomonas aeruginosa, UniProt P25084, Y93F).
T1 sequence (P25084 1-239 Y93F): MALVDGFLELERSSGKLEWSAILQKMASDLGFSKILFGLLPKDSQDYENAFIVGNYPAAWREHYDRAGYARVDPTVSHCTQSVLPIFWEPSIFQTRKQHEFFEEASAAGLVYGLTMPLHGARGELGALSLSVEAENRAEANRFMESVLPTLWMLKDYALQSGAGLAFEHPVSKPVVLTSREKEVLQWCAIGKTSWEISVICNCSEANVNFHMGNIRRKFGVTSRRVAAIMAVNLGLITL
The data set can be described thus: E. coli lasB-lux reporter assay, LasR Y93F. The format is cell-based. The note with it: read-out: EC50 in the plasB-lux assay; LasR Y93F; NR = non-responsive. For orientation: In a reporter assay the amount or activity of a reporter protein is the signal.

In data set [2] the test system is LasR. The note with it: cited from earlier work.
The target in data set [3] is T2, LasR A127W (Pseudomonas aeruginosa, UniProt P25084, A127W).
T2 sequence (P25084 1-239 A127W): T1 sequence (P25084 1-239 Y93F) with F93Y, A127W
The data set is described as follows: E. coli lasB-lux reporter assay, LasR A127W. To be noted: read-out: EC50 in the plasB-lux assay, NR = non-responsive. It is filed as cell-based.

Data set [4] deals with pyocyanin production. To be noted: cited from earlier work.
Data set [5] deals with T3, LasR T75V (Pseudomonas aeruginosa, UniProt P25084, T75V).
T3 sequence (P25084 1-239 T75V): T1 sequence (P25084 1-239 Y93F) with T75V, F93Y
The data set can be described thus: E. coli lasB-lux reporter assay, LasR T75V. The format is cell-based. The note with it: read-out: EC50 in the plasB-lux assay; LasR T75V; NR = non-responsive.

In data set [6] the target is T4, LasR T75V/Y93F/A127W (Pseudomonas aeruginosa, UniProt P25084, A127W/T75V/Y93F).
T4 sequence (P25084 1-239 T75V/Y93F/A127W): T1 sequence (P25084 1-239 Y93F) with T75V, A127W
The data set can be described thus: E. coli lasB-lux reporter assay, LasR T75V/Y93F/A127W. The format is cell-based. The note with it: read-out: EC50 in the plasB-lux assay; LasR T75V/Y93F/A127W; NR = non-responsive.

Data set [7] has as its target T5, LasR T75V/Y93F (Pseudomonas aeruginosa, UniProt P25084, T75V/Y93F).
T5 sequence (P25084 1-239 T75V/Y93F): T1 sequence (P25084 1-239 Y93F) with T75V
The data set is described as follows: E. coli lasB-lux reporter assay, LasR T75V/Y93F. It is filed as cell-based. To be noted: read-out: EC50 in the plasB-lux assay; LasR T75V/Y93F.

Data set [8] has as its system luciferase. The data set is described as follows: Off-target inhibition of luciferase in the E. coli lasB-lux reporter strain. The format is cell-based. The note with it: high concentrations (>10 μM).
Data set [9] addresses T6, LasR Y93F/A127W (Pseudomonas aeruginosa, UniProt P25084, A127W/Y93F).
T6 sequence (P25084 1-239 Y93F/A127W): T1 sequence (P25084 1-239 Y93F) with A127W
The data set can be described thus: E. coli lasB-lux reporter assay, LasR Y93F/A127W. It is filed as cell-based. To be noted: read-out: EC50 in the plasB-lux assay; LasR Y93F/A127W; NR = non-responsive.

Data set [10] deals with T7, WT LasR LBD (Pseudomonas aeruginosa, UniProt P25084).
T7 sequence (P25084 1-173 limits assumed): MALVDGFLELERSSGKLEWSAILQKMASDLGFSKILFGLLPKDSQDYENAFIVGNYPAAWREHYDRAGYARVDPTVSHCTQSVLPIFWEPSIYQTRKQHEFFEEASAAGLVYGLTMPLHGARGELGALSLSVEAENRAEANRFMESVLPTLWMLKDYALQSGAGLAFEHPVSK
The data set is described as follows: Protein solubility assay, WT LasR LBD produced in E. coli. The note with it: induction at 25°C; 10 μM compound. It is filed as cell-based. A digest of the protocol: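 E. coli BL21(DE3) with plasmid-borne 6xHis-WT LasR LBD were grown overnight, diluted 1:500 in LB with ampicillin and grown to OD600 0.5. Cells were induced with 1 mM IPTG plus test compound at 10 μM final, then shaken 4 h at 25°C or 37°C. Whole-cell lysate and soluble fractions were compared by band intensity. Fraction soluble = soluble band / whole-cell lysate band.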

Residue numbers refer to the chain shown, from its start.

The term EC50 denotes the midpoint of the concentration-response curve. Take “meta-bromo-thiolactone [mBTL, reference compound]”: the EC50 in [1] came to 10 nM; in [3], 60 nM; in [5] it was 6 nM; in [6], 10 nM; in data set [7], 10 nM; in data set [9] it was 9 nM. For the same substance, the “activity on LasR” value in data set [2] is listed as “is a LasR agonist”. Besides, the effect on pyocyanin result in [4] is listed as “inhibiting pyocyanin”. Further, the “off-target inhibition of luciferase” value in data set [8] is listed as “caused off-target inhibition of luciferase”. The “soluble WT LasR LBD” value in data set [10] was “yielded soluble WT LasR LBD”.

The record behind these values is article PMC6601336 (ACS chemical biology, 2019).
